Measured values published in PMC6129214 (Nature medicine, 2018).

How the values were obtained:
plasma TMAO = assay: Plasma TMAO levels; format: in vivo; details: mice on a choline-supplemented diet, data not shown
platelet aggregation [1] = assay: Mouse ex vivo platelet aggregometry in PRP; details: ADP 1 μM, choline-supplemented mice
In short: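 Mice on a choline-supplemented (1% w/w) or control diet, with or without test compound in the diet (0.006% or 0.06% w/w, 2 weeks), are anaesthetized with ketamine 100 mg/kg and xylazine 10 mg/kg. Blood is drawn and PRP aggregation to 1 μM ADP is recorded as % of maximum amplitude per mouse. Plasma TMAO is also measured.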

[2] = test system: carotid artery thrombus formation; assay: FeCl3-induced carotid artery injury thrombosis model; format: in vivo, mice; details: DMB 1.3% v/v; 0.06% IMC or 0.006% FMC in diet
platelet aggregation [3] = assay: Direct incubation of inhibitor with mouse PRP, platelet aggregometry; format: cell-based, mice; details: 20 µM, with or without ADP

SMILES	effect on plasma TMAO levels in vivo (plasma TMAO)	effect on choline diet-enhanced ADP-dependent platelet aggregation in PRP (platelet aggregation [1])	effect on choline diet-induced rise in TMAO and in vivo rate of clot formation [2]	effect of direct incubation on platelet aggregometry responses, mouse PRP (platelet aggregation [3])
Oc1ccc(/C=C/c2cc(O)cc(O)c2)cc1 [Resveratrol]	showed no effect	–	–	–
CC(C)(C)CCO [DMB, 3,3-dimethyl-1-butanol]	–	significantly reduced	attenuated	no effects
